Calls of active or inactive are those of the source.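 How the source made its calls, unless noted: active means inhibition at or above 50% at 10 µM; inactive means inhibition below 50%.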
How the values were obtained:
[1] = inhibitors of TNFa-induced NFkB p65 translocation, primary screen, imaging, HUVEC, MLSMR starter and 10KST1 sets (AID 438;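 active means inhibition above 20% together with a positive visual image hit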;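 further: compound added about 3h40 before a 20 min TNFalpha stimulation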;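 on inhibition: signal is the nuclear over cytoplasmic p65 intensity ratio per well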); settings: HUVEC TNFa-induced p65 nuclear translocation; cell count: measured here: nuclei count (cytotoxicity indicator), at 2.08 µM; inhibition: at 2 µM, stronger effect = higher value, 0% TNFa-plus-vehicle, 100% no-TNFa wells
[2] = reduction of polyQ htt aggregates in cells – imaging, exon1htt(103Q)mCFP cells, high-content imaging, primary screen (AID 483;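 active means visual image review flags a hit and inhibition of aggregation exceeds 20%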;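 further: compound exposure lasted 3 days before fixation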;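 on nuclei count: percent of the per-plate median nuclei count of sample wells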); settings: exon1htt(103Q)mCFP cell line, aggregate imaging, at 2 µM; inhibition of aggregation: stronger effect = higher value; nuclei count: measured here: cell count, toxicity
[3] = endothelial E-selectin expression blockers – imaging, HUVEC, immunofluorescence, MLSMR starter and 10KST1 sets, primary screen (AID 487;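 active means visually confirmed hit in the image check and inhibition above 20%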;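 on inhibition: signal is fraction of cell area covered by stained E-selectin grains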;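 on nuclei count: 100% = median nuclei count of all wells on the same plate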); settings: HUVEC TNFalpha-induced E-selectin immunofluorescence imaging, at 2 µM; inhibition: stronger effect = higher value; nuclei count: measured here: cell number, toxicity
[4] = molecular target: Voltage-gated potassium channel subunit beta-2 (Rattus norvegicus) (UniProt P62483); test: inhibitors of rat Kvbeta2 reductase activity – biochemical, NADPH fluorescence, primary screen (AID 622;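 active means fluorescence slope higher than the sample average by over 3 SD, cut at about -0.22 in these data, passing the limit was not always enough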;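 further: slope of raw intensity against log time taken from 70 to 1610 s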); settings: recombinant KvBeta, 4-cyanobenzaldehyde reduction, at 10 µM, stronger effect = higher value
[5] = molecular target: Voltage-gated potassium channel subunit beta-2 (Rattus norvegicus) (UniProt P62483); test: enhancers of rat Kvbeta2 NADPH turnover – biochemical, NADPH fluorescence, primary screen (AID 623;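 active means NADPH fluorescence slope more negative than the mean of all samples by about 3 SD, 99.7% confidence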;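 further: fluorescence intensity change per second fitted from 20 to 320 s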); settings: Recombinant KvBeta, NADPH fluorescence decrease slope, 10 min; at 10 µM; stronger effect = lower value
[6] = molecular target: Muscarinic acetylcholine receptor M4 (Homo sapiens) (UniProt P08173); test: M4-linked GIRK flux change, two-sided – cell-based, HEK293 M4/GIRK, thallium flux, BTC-AM, M4 allosteric agonist project, primary screen (AID 625;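 active means fluorescence slope after compound addition differing from the mean of all tested samples at 99.7% confidence, mostly higher but some lower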;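 further: thallium influx through GIRK channels coupled to M4 in HEK293 cells with BTC-AM dye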); settings: at 10 µM, actives lie on both sides
Outline: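 Material: M4/GIRK1/GIRK2 stable HEK293 cell line. Medium: pH 7.3 thallium assay buffer. Dosing: single compound concentration, 10 µM final. Schedule: 1 h dye loading, 2 min kinetic read. Measured by: kinetic fluorescence with BTC-AM dye. Read-out: post-addition slope, 15–24 s, of baseline-normalized fluorescence. Benchmarks: carbachol and DMSO controls.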

[7] = blockers of RIG-like receptor reporter activation – cell-based, Sendai virus stimulus, luciferase, 10K MLSCN set, TLR/RLR signaling modifier project, primary screen (AID 602276); settings: HEK293 RL24 IRF3 luciferase reporter, at 10 µM, stronger effect = higher value;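 further: firefly luciferase from ISG56 promoter only with Renilla not read in this screen; 0% = Sendai virus plus DMSO and 100% = medium plus DMSO without virus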
[8] = TLR3 IRF3 reporter activation blockers – cell-based, poly I:C stimulus, luciferase, 10K MLSCN set, primary screen (AID 602277;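 active means inhibition of the reporter signal at or above 50%; inactive means inhibition below 50%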); settings: HEK293-TLR3 RL24 IRF3 luciferase reporter, at 10 µM, stronger effect = higher value

Chain of Muscarinic acetylcholine receptor M4 (Homo sapiens) (P08173 whole entry, looked up): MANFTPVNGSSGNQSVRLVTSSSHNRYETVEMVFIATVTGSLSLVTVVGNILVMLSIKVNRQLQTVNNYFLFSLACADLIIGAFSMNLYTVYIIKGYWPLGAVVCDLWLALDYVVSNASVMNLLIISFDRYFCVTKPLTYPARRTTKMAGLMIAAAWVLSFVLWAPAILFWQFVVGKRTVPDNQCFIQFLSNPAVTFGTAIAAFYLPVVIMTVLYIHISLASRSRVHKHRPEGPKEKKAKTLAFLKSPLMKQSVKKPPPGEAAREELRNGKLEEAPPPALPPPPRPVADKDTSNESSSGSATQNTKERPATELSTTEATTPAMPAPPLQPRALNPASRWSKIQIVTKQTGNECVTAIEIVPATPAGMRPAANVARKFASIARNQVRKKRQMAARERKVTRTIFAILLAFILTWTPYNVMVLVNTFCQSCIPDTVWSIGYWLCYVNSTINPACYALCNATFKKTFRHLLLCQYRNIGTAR
Chain of Voltage-gated potassium channel subunit beta-2 (Rattus norvegicus) (P62483 whole entry, looked up): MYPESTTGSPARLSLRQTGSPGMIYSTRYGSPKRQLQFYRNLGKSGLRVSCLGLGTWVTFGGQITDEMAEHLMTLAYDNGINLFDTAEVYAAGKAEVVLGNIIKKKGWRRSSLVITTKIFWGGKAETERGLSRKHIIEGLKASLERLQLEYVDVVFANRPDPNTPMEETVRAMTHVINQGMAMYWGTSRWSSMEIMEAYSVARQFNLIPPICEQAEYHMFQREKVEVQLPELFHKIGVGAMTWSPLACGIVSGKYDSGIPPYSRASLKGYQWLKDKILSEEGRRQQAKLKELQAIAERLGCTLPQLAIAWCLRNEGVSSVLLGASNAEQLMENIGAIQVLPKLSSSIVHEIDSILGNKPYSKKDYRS

O=C(Nc1ccc(N2CCOCC2)cc1)c1cccc(S(=O)(=O)N2CCCC2)c1
cell count [1]: 401 | inhibition [1]: -0.5% (inactive) | inhibition of aggregation [2]: 6.3% (inactive) | nuclei count [2]: 106% | inhibition [3]: -31.6% (inactive) | nuclei count [3]: 110% | fluorescence slope [4]: -0.309 (inactive) | NADPH fluorescence slope [5]: -3.6e-05 (inactive) | fluorescence slope [6]: 0.00454 (inactive) | inhibition [7]: 12.2% (inactive) | inhibition [8]: 9.44% (inactive)

COc1ccc(OC)c(C2C3=C(CCCC3=O)Nc3c2c(=O)n(C)c(=O)n3C)c1 (stereo not drawn)
cell count [1]: 508 | inhibition [1]: 1.4% (inactive) | inhibition of aggregation [2]: 4.8% (inactive) | nuclei count [2]: 89.5% | inhibition [3]: -15.1% (inactive) | nuclei count [3]: 96.3% | fluorescence slope [4]: -0.547 (inactive) | NADPH fluorescence slope [5]: -0.000161 (inactive) | fluorescence slope [6]: 0.00407 (inactive) | inhibition [7]: 4.02% (inactive) | inhibition [8]: 0.406% (inactive)

Cc1nnc(C)n1/N=C/c1cccc(Oc2ccccc2)c1
cell count [1]: 344 | inhibition [1]: -0.6% (inactive) | inhibition of aggregation [2]: 0.1% (inactive) | nuclei count [2]: 102% | inhibition [3]: -5.9% (inactive) | nuclei count [3]: 106% | fluorescence slope [4]: -0.462 (inactive) | NADPH fluorescence slope [5]: 1.6e-05 (inactive) | fluorescence slope [6]: 0.00567 (inactive) | inhibition [7]: 21.3% (inactive) | inhibition [8]: 31.8% (inactive)

CC1CCN(C(=O)Cn2c(=O)oc3ccccc32)CC1
cell count [1]: 322 | inhibition [1]: -0.6% (inactive) | inhibition of aggregation [2]: 15.4% (inactive) | nuclei count [2]: 100% | inhibition [3]: -222% (inactive) | nuclei count [3]: 104% | fluorescence slope [4]: -0.57 (inactive) | NADPH fluorescence slope [5]: 4.8e-06 (inactive) | fluorescence slope [6]: 0.00554 (inactive) | inhibition [7]: -14.5% (inactive) | inhibition [8]: -12.5% (inactive)

COc1cccc(-c2cc(C(=O)Nc3c(C)nn(Cc4ccccc4)c3C)no2)c1
cell count [1]: 438 | inhibition [1]: -12.2% (inactive) | inhibition of aggregation [2]: -6.5% (inactive) | nuclei count [2]: 105% | inhibition [3]: 41.8% (inactive) | nuclei count [3]: 87% | fluorescence slope [4]: -0.249 (inactive) | NADPH fluorescence slope [5]: -2.3e-05 (inactive) | fluorescence slope [6]: 0.00831 (inactive) | inhibition [7]: 0.514% (inactive) | inhibition [8]: -23.3% (inactive)

CSc1ccccc1NS(=O)(=O)c1ccccc1
cell count [1]: 558 | inhibition [1]: -1% (inactive) | inhibition of aggregation [2]: -14.6% (inactive) | nuclei count [2]: 96.9% | inhibition [3]: -8.2% (inactive) | nuclei count [3]: 105% | fluorescence slope [4]: -0.454 (inactive) | NADPH fluorescence slope [5]: 1.4e-05 (inactive) | fluorescence slope [6]: 0.00445 (inactive) | inhibition [7]: 13% (inactive) | inhibition [8]: 12.9% (inactive)

COc1cccc(C(=O)Nc2ccc(N(C)C)cc2)c1OC
cell count [1]: 718 | inhibition [1]: 0.8% (inactive) | inhibition of aggregation [2]: 1.4% (inactive) | nuclei count [2]: 104% | inhibition [3]: -79.8% (inactive) | nuclei count [3]: 109% | fluorescence slope [4]: -0.493 (inactive) | NADPH fluorescence slope [5]: 1.7e-05 (inactive) | fluorescence slope [6]: 0.00556 (inactive) | inhibition [7]: -4.94% (inactive) | inhibition [8]: -69.6% (inactive)

CCOC(=O)C1CCN(Cc2ccc(C(=O)OC)cc2)CC1
cell count [1]: 462 | inhibition [1]: -4.3% (inactive) | inhibition of aggregation [2]: -0.6% (inactive) | nuclei count [2]: 97% | inhibition [3]: 4.3% (inactive) | nuclei count [3]: 85.6% | fluorescence slope [4]: -0.595 (inactive) | NADPH fluorescence slope [5]: -4.2e-05 (inactive) | fluorescence slope [6]: 0.0043 (inactive) | inhibition [7]: 0.779% (inactive) | inhibition [8]: 12.5% (inactive)

COc1cc2[nH]c(=O)n(CCCCCC(=O)NCCCN3CCCC3=O)c(=O)c2cc1OC
cell count [1]: 703 | inhibition [1]: -23.7% (inactive) | inhibition of aggregation [2]: 3.9% (inactive) | nuclei count [2]: 102% | inhibition [3]: -42.1% (inactive) | nuclei count [3]: 124% | fluorescence slope [4]: -0.457 (inactive) | NADPH fluorescence slope [5]: -7.1e-05 (inactive) | fluorescence slope [6]: 0.0052 (inactive) | inhibition [7]: 13.3% (inactive) | inhibition [8]: 22.1% (inactive)

Cc1ccc(-n2c(=O)c3sccc3n(CC(=O)NCc3ccco3)c2=O)cc1
cell count [1]: 488 | inhibition [1]: 0.3% (inactive) | inhibition of aggregation [2]: 21.9% (inactive) | nuclei count [2]: 103% | inhibition [3]: -9.8% (inactive) | nuclei count [3]: 108% | fluorescence slope [4]: -0.579 (inactive) | NADPH fluorescence slope [5]: -3.1e-05 (inactive) | fluorescence slope [6]: 0.0056 (inactive) | inhibition [7]: 6.07% (inactive) | inhibition [8]: 12.8% (inactive)

CC1CCN(S(=O)(=O)c2ccc(NC(=O)CSc3nnnn3C)cc2)CC1
cell count [1]: 289 | inhibition [1]: -5.4% (inactive) | inhibition of aggregation [2]: -4.7% (inactive) | nuclei count [2]: 107% | inhibition [3]: -1.6% (inactive) | nuclei count [3]: 91.8% | fluorescence slope [4]: -0.411 (inactive) | NADPH fluorescence slope [5]: -3.1e-05 (inactive) | fluorescence slope [6]: 0.00682 (inactive) | inhibition [7]: 10.9% (inactive) | inhibition [8]: 20.7% (inactive)

CS(=O)(=O)N1CCc2cc(C(=O)N3CCCCC3)ccc21
cell count [1]: 493 | inhibition [1]: 6.1% (inactive) | inhibition of aggregation [2]: 0.6% (inactive) | nuclei count [2]: 100% | inhibition [3]: -8.3% (inactive) | nuclei count [3]: 83.3% | fluorescence slope [4]: -0.494 (inactive) | NADPH fluorescence slope [5]: 5.6e-05 (inactive) | fluorescence slope [6]: 0.00629 (inactive) | inhibition [7]: 17.7% (inactive) | inhibition [8]: 18.6% (inactive)

COC(=O)c1ccccc1S(=O)(=O)N(CCCN1CCOCC1)Cc1cccs1
cell count [1]: 328 | inhibition [1]: 2.1% (inactive) | inhibition of aggregation [2]: 2.9% (inactive) | nuclei count [2]: 104% | inhibition [3]: -43.1% (inactive) | nuclei count [3]: 115% | fluorescence slope [4]: -0.502 (inactive) | NADPH fluorescence slope [5]: 1.2e-05 (inactive) | fluorescence slope [6]: 0.00684 (inactive) | inhibition [7]: 14% (inactive) | inhibition [8]: 19.2% (inactive)

From PubChem BioAssay
